Results from publication PMC11612064 (EJNMMI Radiopharmacy and Chemistry, 2024).
One block for each molecule: values may come before it.

Experiments:
ACE2 = ACE2 (Homo sapiens, UniProt Q9BYF1); test: In vivo biodistribution studies; design: species or system humanized ACE2 mice; settings: 30 min after injection, i.v. tail vein 3.7 MBq/kg, mean ± SD, n = 3
Procedure, shortened: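 Male humanized ACE2 knock-in mice (C57BL/6 background, 6 weeks old) under 1.5% isoflurane, kept warm, received the ¹⁸F-labelled test compound by lateral tail vein and were killed by cervical dislocation 30 min later. Organs were weighed and gamma-counted, decay-corrected to euthanasia, and reported as %ID/g. Anti-ACE2 IHC AOD (integrated optical density/area) was linearly regressed against %ID/g.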

[1] = target: bovine carboxypeptidase A; settings: ref Wang et al. [2024], Joshi et al. [2016]; cited from earlier work
human testicular ACE = settings: ref Wang et al. [2024], Joshi et al. [2016]; cited from earlier work
human ACE2 = settings: ref Wang et al. [2024], Joshi et al. [2016]; cited from earlier work

Chain of ACE2 (Q9BYF1 18-805): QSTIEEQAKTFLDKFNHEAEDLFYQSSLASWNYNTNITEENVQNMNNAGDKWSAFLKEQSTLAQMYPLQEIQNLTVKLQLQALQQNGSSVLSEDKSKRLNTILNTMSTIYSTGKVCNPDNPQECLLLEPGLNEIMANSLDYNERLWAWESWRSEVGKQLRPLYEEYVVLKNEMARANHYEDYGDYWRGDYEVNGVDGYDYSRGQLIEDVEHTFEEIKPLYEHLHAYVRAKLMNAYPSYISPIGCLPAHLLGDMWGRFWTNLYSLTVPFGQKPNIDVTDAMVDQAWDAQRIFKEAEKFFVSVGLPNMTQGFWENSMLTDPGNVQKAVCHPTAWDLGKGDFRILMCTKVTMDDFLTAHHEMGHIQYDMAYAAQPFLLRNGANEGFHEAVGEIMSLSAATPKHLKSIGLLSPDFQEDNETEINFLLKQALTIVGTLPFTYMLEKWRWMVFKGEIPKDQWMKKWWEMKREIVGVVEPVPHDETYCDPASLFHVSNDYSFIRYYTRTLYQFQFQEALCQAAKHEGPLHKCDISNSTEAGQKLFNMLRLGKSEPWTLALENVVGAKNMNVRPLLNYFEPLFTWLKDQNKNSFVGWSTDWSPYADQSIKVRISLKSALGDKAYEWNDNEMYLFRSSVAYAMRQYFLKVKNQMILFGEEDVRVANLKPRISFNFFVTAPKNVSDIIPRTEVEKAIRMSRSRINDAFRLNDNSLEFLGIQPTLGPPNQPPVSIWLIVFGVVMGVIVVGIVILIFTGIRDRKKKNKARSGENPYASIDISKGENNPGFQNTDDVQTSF

Tissue uptake, Belly fat (ACE2): 0.48 ± 0.45 %ID/g
Tissue uptake, Cerebellum (ACE2): 0.40 ± 0.22 %ID/g
Tissue uptake, Cerebrum (ACE2): 3.18 ± 4.31 %ID/g
Tissue uptake, Eyeball (ACE2): 2.84 ± 0.74 %ID/g
Tissue uptake, Heart (ACE2): 3.26 ± 0.28 %ID/g
Tissue uptake, Kidneys (ACE2): 4.73 ± 0.58 %ID/g
Tissue uptake, Large intestine (ACE2): 3.34 ± 1.88 %ID/g
Tissue uptake, Liver (ACE2): 2.31 ± 0.77 %ID/g
Tissue uptake, Lung (ACE2): 2.49 ± 1.09 %ID/g
Tissue uptake, Medulla (ACE2): 1.83 ± 0.27 %ID/g
Tissue uptake, Muscle (ACE2): 2.27 ± 0.75 %ID/g
Tissue uptake, Oesophagus (ACE2): 11.32 ± 4.13 %ID/g
Tissue uptake, Parotid (ACE2): 1.93 ± 0.79 %ID/g
Tissue uptake, Shoulder fat (ACE2): 2.84 ± 1.56 %ID/g
Tissue uptake, Small intestine (ACE2): 2.74 ± 0.90 %ID/g
Tissue uptake, Spleen (ACE2): 1.58 ± 2.11 %ID/g
Tissue uptake, Stomach (ACE2): 3.34 ± 2.71 %ID/g
Tissue uptake, Testicles (ACE2): 2.91 ± 1.95 %ID/g
SMILES: CC(C)C[C@H](N[C@@H](Cc1cncn1Cc1cc([18F])cc(Cl)c1)C(=O)O)C(=O)O [^18F-MLN-4760]

SMILES: CC(C)C[C@H](N[C@@H](Cc1cncn1Cc1cc(Cl)cc(Cl)c1)C(=O)O)C(=O)O [MLN-4760]
IC50 [1]: 27 µM
IC50 (human testicular ACE): > 100 µM
IC50 (human ACE2): 0.00044 µM
